According to ChEMBL document CHEMBL1146124, “Kinesin spindle protein (KSP) inhibitors. Part 3: synthesis and evaluation of phenolic 2,4-diaryl-2,5-dihydropyrroles with reduced hERG binding and employment of a phosphate prodrug strategy for aqueous solubility” (Bioorg Med Chem Lett, 2006):

Experiments:
[1] = Plasma clearance in rat at 1 mg/kg, iv; type: ADME, organism-based; parameters: dose 1 mg/kg, route intravenous
Procedure, shortened: (§1)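 Given intravenously to rats at 1 mpk, with DMSO as the vehicle.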

[2] = Plasma clearance in dog at 0.4 mg/kg, iv; type: ADME, organism-based, Canis lupus familiaris; parameters: dose 0.4 mg/kg, route intravenous
Procedure, shortened: (§2)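 Given intravenously to dogs at 0.4 mpk, with DMSO as the vehicle.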

[3] = test system: Rattus norvegicus; assay: Ratio of AUC's for parent compound after prodrug dosing and parent compound dosing in rat at 1 mg/kg, iv; type: ADME, organism-based; parameters: dose 1 mg/kg, route intravenous; conditions: in vivo
Procedure, shortened: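 Prodrug and parent were each given intravenously in DMSO to rats at 1 mpk. The value is the AUC of parent after prodrug dosing divided by the AUC after direct parent dosing, expressed as a percentage.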

[4] = test system: Canis familiaris; assay: Ratio of AUC's for parent compound after prodrug dosing and parent compound dosing in dog at 0.4 mg/kg, iv; type: ADME, organism-based, Canis lupus familiaris; parameters: dose 0.4 mg/kg, route intravenous; conditions: in vivo
Procedure, shortened: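 Prodrug and parent were each given intravenously in DMSO to dogs at 0.4 mpk. The value is the AUC of parent after prodrug dosing divided by the AUC after direct parent dosing, expressed as a percentage.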

[5] = Half life in rat at 1 mg/kg, iv; type: ADME, organism-based; parameters: dose 1 mg/kg, route intravenous; conditions: in vivo; procedure, shortened: as §1
[6] = Half life in dog at 0.4 mg/kg, iv; type: ADME, organism-based, Canis lupus familiaris; parameters: dose 0.4 mg/kg, route intravenous; conditions: in vivo; procedure, shortened: as §2
[7] = test system: A2780; assay: Mitotic arrest in A2780 cells; type: functional, cell-based; conditions: Homo sapiens
Procedure, shortened: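 M-phase arrest read out by antibody-based detection of phosphonucleolin. Values are the average of at least two determinations, with standard deviations of 25–50%.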

[8] = molecular target: T1, Kinesin-like protein KIF11 (Homo sapiens, UniProt P52732); assay: Inhibition of KSP by ATPase assay
T1 sequence (P52732 whole entry): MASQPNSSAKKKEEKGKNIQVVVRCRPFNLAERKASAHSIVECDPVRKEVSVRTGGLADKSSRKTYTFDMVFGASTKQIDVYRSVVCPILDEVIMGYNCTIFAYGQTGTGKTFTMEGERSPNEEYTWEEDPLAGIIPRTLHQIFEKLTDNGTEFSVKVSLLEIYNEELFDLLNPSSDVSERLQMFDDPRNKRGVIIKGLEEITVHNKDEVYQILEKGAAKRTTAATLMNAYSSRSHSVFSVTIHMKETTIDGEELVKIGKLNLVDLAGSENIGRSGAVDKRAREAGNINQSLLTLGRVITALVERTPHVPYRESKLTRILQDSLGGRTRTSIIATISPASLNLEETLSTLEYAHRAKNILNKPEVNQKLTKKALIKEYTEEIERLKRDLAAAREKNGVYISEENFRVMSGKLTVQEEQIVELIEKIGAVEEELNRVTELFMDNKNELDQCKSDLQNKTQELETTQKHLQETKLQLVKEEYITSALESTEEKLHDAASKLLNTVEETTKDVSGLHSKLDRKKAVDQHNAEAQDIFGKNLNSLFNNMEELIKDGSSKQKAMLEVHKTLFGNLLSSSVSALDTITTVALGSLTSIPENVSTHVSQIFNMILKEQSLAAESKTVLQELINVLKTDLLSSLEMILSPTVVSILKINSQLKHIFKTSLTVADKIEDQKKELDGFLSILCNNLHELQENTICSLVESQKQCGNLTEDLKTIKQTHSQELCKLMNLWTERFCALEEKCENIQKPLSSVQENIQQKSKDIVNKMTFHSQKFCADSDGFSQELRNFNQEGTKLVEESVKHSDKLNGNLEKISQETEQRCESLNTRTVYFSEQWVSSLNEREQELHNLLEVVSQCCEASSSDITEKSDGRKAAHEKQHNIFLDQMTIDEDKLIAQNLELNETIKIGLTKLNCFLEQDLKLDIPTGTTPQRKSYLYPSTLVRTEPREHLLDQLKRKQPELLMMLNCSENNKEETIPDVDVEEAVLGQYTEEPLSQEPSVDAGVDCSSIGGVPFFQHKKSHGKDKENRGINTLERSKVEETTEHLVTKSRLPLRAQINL

[9] = molecular target: Voltage-gated inwardly rectifying potassium channel KCNH2 (Homo sapiens, UniProt Q12809); assay: Inhibitory activity against human hERG receptor expressed in HEK cells
Voltage-gated inwardly rectifying potassium channel KCNH2, sequence (Q12809 whole entry): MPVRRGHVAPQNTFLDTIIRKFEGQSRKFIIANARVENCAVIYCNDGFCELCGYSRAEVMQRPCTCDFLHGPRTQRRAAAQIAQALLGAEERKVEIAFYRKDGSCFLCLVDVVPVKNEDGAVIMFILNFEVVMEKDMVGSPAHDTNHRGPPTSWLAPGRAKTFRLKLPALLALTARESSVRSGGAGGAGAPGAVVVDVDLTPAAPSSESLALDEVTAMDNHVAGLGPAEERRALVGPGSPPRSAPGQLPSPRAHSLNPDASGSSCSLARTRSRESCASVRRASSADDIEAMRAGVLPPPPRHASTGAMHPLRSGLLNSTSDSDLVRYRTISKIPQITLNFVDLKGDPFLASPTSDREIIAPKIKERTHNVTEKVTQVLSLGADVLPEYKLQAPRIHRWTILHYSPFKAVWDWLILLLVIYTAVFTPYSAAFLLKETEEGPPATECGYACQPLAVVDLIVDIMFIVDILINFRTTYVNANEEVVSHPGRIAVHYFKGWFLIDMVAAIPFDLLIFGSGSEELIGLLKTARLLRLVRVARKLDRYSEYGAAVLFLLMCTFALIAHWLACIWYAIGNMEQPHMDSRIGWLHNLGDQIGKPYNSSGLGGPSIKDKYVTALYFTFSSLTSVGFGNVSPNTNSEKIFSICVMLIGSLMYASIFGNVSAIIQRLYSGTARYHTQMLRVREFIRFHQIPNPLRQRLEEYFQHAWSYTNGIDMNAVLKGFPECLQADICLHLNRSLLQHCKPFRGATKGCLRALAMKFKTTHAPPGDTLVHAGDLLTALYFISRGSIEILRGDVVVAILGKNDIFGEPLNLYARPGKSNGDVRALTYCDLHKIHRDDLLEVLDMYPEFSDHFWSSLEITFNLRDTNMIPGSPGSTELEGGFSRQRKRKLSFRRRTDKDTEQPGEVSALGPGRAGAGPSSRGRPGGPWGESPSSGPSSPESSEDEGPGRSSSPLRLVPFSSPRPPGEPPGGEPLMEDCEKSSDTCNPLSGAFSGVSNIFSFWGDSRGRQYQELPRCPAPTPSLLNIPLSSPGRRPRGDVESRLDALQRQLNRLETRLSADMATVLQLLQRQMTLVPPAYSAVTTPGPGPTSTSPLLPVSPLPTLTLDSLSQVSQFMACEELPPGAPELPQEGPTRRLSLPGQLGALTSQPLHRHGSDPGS

SMILES | half-life [5] | half-life [6] | EC50 [7] | IC50 [8] | further results
CC(C)(C)[C@H](NC(=O)OCCO)C(=O)N1CC(c2cc(F)ccc2F)=C[C@H]1c1ccccc1 | 18 min | 168 min | – | – | clearance [1]: 68 mL/min/kg; clearance [2]: 11 mL/min/kg; Ratio AUC [3]: 57%; Ratio AUC [4]: 38%
CC(C)(C)[C@H](NC(=O)OCCOP(=O)(O)O)C(=O)N1CC(c2cc(F)ccc2F)=C[C@H]1c1ccccc1 | < 6 min | < 6 min | – | – | –
N[C@H](C(=O)N1CC(c2cc(F)ccc2F)=C[C@H]1c1cccc(O)c1)C1CC1 | – | – | 3 nM | 0.5 nM | –
CN(CCO)C(=O)N1CC(c2cc(F)ccc2F)=C[C@H]1c1cccc(O)c1 | – | – | 9.1 nM | 4 nM | –
CC(C)(C)[C@H](O)C(=O)N1CC(c2cc(F)ccc2F)=C[C@H]1c1cccc(O)c1 | – | – | 2.6 nM | 1.3 nM | –
CN(C)C(=O)N1CC(c2cc(F)ccc2F)=C[C@H]1c1cccc(OP(=O)(O)O)c1 | 9 min | 15 min | – | – | –
O=C([C@@H](O)C1CC1)N1CC(c2cc(F)ccc2F)=C[C@H]1c1cccc(O)c1 | – | – | 3.1 nM | 2.9 nM | –
CC(C)(C)C(=O)N1CC(c2cc(F)ccc2F)=C[C@H]1c1cccc(O)c1 | – | – | 37 nM | 13 nM | IC50 [9]: 7800 nM
CC(C)[C@H](N)C(=O)N1CC(c2cc(F)ccc2F)=C[C@H]1c1cccc(O)c1 | – | – | 3.3 nM | 1.2 nM | –
CN(C)C(=O)N1CC(c2cc(F)ccc2F)=C[C@H]1c1cccc(O)c1 | 18 min | 90 min | 22 nM | 7 nM | clearance [1]: 68 mL/min/kg; clearance [2]: 13 mL/min/kg
CN(C(=O)N1CC(c2cc(F)ccc2F)=CC1c1cccc(O)c1)C1CCNCC1 (racemic) | – | – | 8.5 nM | 5.5 nM | –
